From ChEMBL document CHEMBL5724801, “EUbOPEN Chemogenomics Library - Multiplex” (2024)
Several values for one entry are separate records, joined by “and”; a condition that tells them apart may be missing. Identical values can stand only once.

System: HEK-293T
Assay: Multiplex assay against HEK293T
Assay type: toxicity, cell-based
Conditions: human
In short: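 Cells were classed with CellPathfinder machine-learning gating, first as Hoechst high-intensity objects or normal cells, then (normal cells) as healthy, pyknosed or fragmented nuclei, and finally (pyknosed cells) as mitotic or apoptotic. Staining of live cells at seeding used Hoechst33342, BioTracker Green Microtubule Cytoskeleton Dye, MitoTracker Red and Annexin V Alexa Fluor 680, with imaging on a CQ1 microscope at 37°C and 5% CO2 after compound addition. Tubulin, mitochondrial-mass and membrane-permeability phenotypes are per cents of healthy-nucleus cells.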

[1] = 12 h, 1 µM, compound concentration 1 uM
[2] = 12 h, 10 µM, compound concentration 10 uM
[3] = 24 h, 1 µM, compound concentration 1 uM
[4] = 24 h, 10 µM, compound concentration 10 uM
[5] = 48 h, 1 µM, compound concentration 1 uM
[6] = 48 h, 10 µM, compound concentration 10 uM

## O=c1ccc2ccc(OCCCCN3CCN(c4cccc5sccc45)CC3)cc2[nH]1 [BREXPIPRAZOLE]
[1]
  Population Apoptotic (%): 44% and 42%
  Population Fragmented Nuclei (%): 6% and 5%
  Population Healthy Nuclei (%): 77% and 80%
  Population Hoechst High Intensity Objects (%): 6%
  Population Membrane Permeable-Phenotype (%): 0%
  Population Mitochondria Different-Phenotype (%): 67% and 69%
  Population Mitotic Cells (%): 55% and 57%
  Population Normal (%): 93%
  Population Pyknosed Nuclei (%): 15% and 14%
  Population Tubulin-Different-Phenotype (%): 51% and 47%
  Total Cell Count: 392 and 354
[2]
  Population Apoptotic (%): 82% and 85%
  Population Fragmented Nuclei (%): 17% and 10%
  Population Healthy Nuclei (%): 43% and 66%
  Population Hoechst High Intensity Objects (%): 66% and 41%
  Population Membrane Permeable-Phenotype (%): 0%
  Population Mitochondria Different-Phenotype (%): 97% and 100%
  Population Mitotic Cells (%): 17% and 14%
  Population Normal (%): 33% and 59%
  Population Pyknosed Nuclei (%): 38% and 23%
  Population Tubulin-Different-Phenotype (%): 81% and 62%
  Total Cell Count: 299 and 200
[3]
  Population Apoptotic (%): 41% and 42%
  Population Fragmented Nuclei (%): 10% and 4%
  Population Healthy Nuclei (%): 73% and 87%
  Population Hoechst High Intensity Objects (%): 8% and 2%
  Population Membrane Permeable-Phenotype (%): 0%
  Population Mitochondria Different-Phenotype (%): 51% and 52%
  Population Mitotic Cells (%): 58% and 57%
  Population Normal (%): 91% and 97%
  Population Pyknosed Nuclei (%): 16% and 7%
  Population Tubulin-Different-Phenotype (%): 36% and 35%
  Total Cell Count: 501 and 449
[4]
  Population Apoptotic (%): 91% and 89%
  Population Fragmented Nuclei (%): 12% and 10%
  Population Healthy Nuclei (%): 37% and 59%
  Population Hoechst High Intensity Objects (%): 68% and 46%
  Population Membrane Permeable-Phenotype (%): 0%
  Population Mitochondria Different-Phenotype (%): 100% and 98%
  Population Mitotic Cells (%): 8% and 10%
  Population Normal (%): 31% and 53%
  Population Pyknosed Nuclei (%): 50% and 30%
  Population Tubulin-Different-Phenotype (%): 66% and 57%
  Total Cell Count: 284 and 180
[5]
  Population Apoptotic (%): 49% and 48%
  Population Fragmented Nuclei (%): 9% and 12%
  Population Healthy Nuclei (%): 80% and 79%
  Population Hoechst High Intensity Objects (%): 5% and 3%
  Population Membrane Permeable-Phenotype (%): 0% and 1%
  Population Mitochondria Different-Phenotype (%): 47% and 36%
  Population Mitotic Cells (%): 50% and 51%
  Population Normal (%): 94% and 96%
  Population Pyknosed Nuclei (%): 10% and 7%
  Population Tubulin-Different-Phenotype (%): 28% and 26%
  Total Cell Count: 679 and 644
[6]
  Population Apoptotic (%): 93% and 89%
  Population Fragmented Nuclei (%): 19% and 14%
  Population Healthy Nuclei (%): 30% and 50%
  Population Hoechst High Intensity Objects (%): 67% and 52%
  Population Membrane Permeable-Phenotype (%): 0%
  Population Mitochondria Different-Phenotype (%): 96% and 97%
  Population Mitotic Cells (%): 6% and 10%
  Population Normal (%): 32% and 47%
  Population Pyknosed Nuclei (%): 50% and 34%
  Population Tubulin-Different-Phenotype (%): 51% and 82%
  Total Cell Count: 269 and 170

## CN(C)c1ccnc2sc3c(=O)n(N4CCCCCC4)cnc3c12
[1]
  Population Apoptotic (%): 45% and 51%
  Population Fragmented Nuclei (%): 9% and 5%
  Population Healthy Nuclei (%): 76% and 82%
  Population Hoechst High Intensity Objects (%): 4% and 8%
  Population Membrane Permeable-Phenotype (%): 1% and 0%
  Population Mitochondria Different-Phenotype (%): 50% and 67%
  Population Mitotic Cells (%): 54% and 48%
  Population Normal (%): 95% and 91%
  Population Pyknosed Nuclei (%): 13% and 12%
  Population Tubulin-Different-Phenotype (%): 43% and 25%
  Total Cell Count: 360 and 335
[2]
  Population Apoptotic (%): 36% and 59%
  Population Fragmented Nuclei (%): 4% and 9%
  Population Healthy Nuclei (%): 81% and 72%
  Population Hoechst High Intensity Objects (%): 10% and 13%
  Population Membrane Permeable-Phenotype (%): 0%
  Population Mitochondria Different-Phenotype (%): 78% and 76%
  Population Mitotic Cells (%): 63% and 40%
  Population Normal (%): 89% and 86%
  Population Pyknosed Nuclei (%): 14% and 17%
  Population Tubulin-Different-Phenotype (%): 79% and 59%
  Total Cell Count: 387 and 308
[3]
  Population Apoptotic (%): 30% and 25%
  Population Fragmented Nuclei (%): 10% and 7%
  Population Healthy Nuclei (%): 76% and 84%
  Population Hoechst High Intensity Objects (%): 4% and 5%
  Population Membrane Permeable-Phenotype (%): 1% and 0%
  Population Mitochondria Different-Phenotype (%): 27% and 51%
  Population Mitotic Cells (%): 70% and 74%
  Population Normal (%): 95% and 94%
  Population Pyknosed Nuclei (%): 12% and 7%
  Population Tubulin-Different-Phenotype (%): 24% and 22%
  Total Cell Count: 510 and 470
[4]
  Population Apoptotic (%): 42% and 66%
  Population Fragmented Nuclei (%): 7% and 10%
  Population Healthy Nuclei (%): 76% and 74%
  Population Hoechst High Intensity Objects (%): 8% and 13%
  Population Membrane Permeable-Phenotype (%): 0%
  Population Mitochondria Different-Phenotype (%): 80% and 75%
  Population Mitotic Cells (%): 57% and 33%
  Population Normal (%): 91% and 86%
  Population Pyknosed Nuclei (%): 16% and 15%
  Population Tubulin-Different-Phenotype (%): 71% and 53%
  Total Cell Count: 428 and 359
[5]
  Population Apoptotic (%): 27% and 20%
  Population Fragmented Nuclei (%): 13% and 11%
  Population Healthy Nuclei (%): 78% and 82%
  Population Hoechst High Intensity Objects (%): 2% and 3%
  Population Membrane Permeable-Phenotype (%): 0% and 2%
  Population Mitochondria Different-Phenotype (%): 23% and 31%
  Population Mitotic Cells (%): 72% and 80%
  Population Normal (%): 97% and 96%
  Population Pyknosed Nuclei (%): 7% and 6%
  Population Tubulin-Different-Phenotype (%): 14% and 15%
  Total Cell Count: 721 and 663
[6]
  Population Apoptotic (%): 70% and 57%
  Population Fragmented Nuclei (%): 15% and 11%
  Population Healthy Nuclei (%): 72% and 75%
  Population Hoechst High Intensity Objects (%): 8% and 6%
  Population Membrane Permeable-Phenotype (%): 0%
  Population Mitochondria Different-Phenotype (%): 66% and 63%
  Population Mitotic Cells (%): 29% and 42%
  Population Normal (%): 91% and 93%
  Population Pyknosed Nuclei (%): 12%
  Population Tubulin-Different-Phenotype (%): 54% and 45%
  Total Cell Count: 497 and 450
